Tested on: Fibroblast
Experiment: Multiplex assay against human fibroblast
Format: toxicity, cell-based
In short: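 With compound added, live cells were imaged on a CQ1 microscope at 37°C and 5% CO2; staining with Hoechst33342, BioTracker Green Microtubule Cytoskeleton Dye, MitoTracker Red and Annexin V Alexa Fluor 680 had been done at seeding. The CellPathfinder machine-learning gating scheme split cells into Hoechst high-intensity objects or normal cells, normal cells into healthy, pyknosed or fragmented nuclei, and pyknosed cells into mitotic or apoptotic. The tubulin, mitochondrial-mass and membrane-permeability phenotypes are per cents of healthy-nucleus cells.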

[1] = 12 h, 1 µM, compound concentration 1 uM, replicate 1
[2] = 12 h, 1 µM, compound concentration 1 uM, replicate 2
[3] = 12 h, 10 µM, compound concentration 10 uM, replicate 1
[4] = 12 h, 10 µM, compound concentration 10 uM, replicate 2
[5] = 24 h, 1 µM, compound concentration 1 uM, replicate 1
[6] = 24 h, 1 µM, compound concentration 1 uM, replicate 2
[7] = 24 h, 10 µM, compound concentration 10 uM, replicate 1
[8] = 24 h, 10 µM, compound concentration 10 uM, replicate 2
[9] = 48 h, 1 µM, compound concentration 1 uM, replicate 1
[10] = 48 h, 1 µM, compound concentration 1 uM, replicate 2
[11] = 48 h, 10 µM, compound concentration 10 uM, replicate 1
[12] = 48 h, 10 µM, compound concentration 10 uM, replicate 2

## CN1CCN(c2ccc(OC(F)(F)F)c(Nc3ncc4c(n3)-c3c(c(C(N)=O)nn3CCO)CC4)c2)CC1 [ONVANSERTIB]
[1]
  Population Apoptotic (%): 63%
  Population Fragmented Nuclei (%): 23%
  Population Healthy Nuclei (%): 35%
  Population Hoechst High Intensity Objects (%): 19%
  Population Membrane Permeable-Phenotype (%): 29%
  Population Mitochondria Different-Phenotype (%): 10%
  Population Mitotic Cells (%): 36%
  Population Normal (%): 80%
  Population Pyknosed Nuclei (%): 40%
  Population Tubulin-Different-Phenotype (%): 41%
  Total Cell Count: 168
[2]
  Population Apoptotic (%): 25%
  Population Fragmented Nuclei (%): 11%
  Population Healthy Nuclei (%): 80%
  Population Hoechst High Intensity Objects (%): 14%
  Population Membrane Permeable-Phenotype (%): 0%
  Population Mitochondria Different-Phenotype (%): 14%
  Population Mitotic Cells (%): 75%
  Population Normal (%): 85%
  Population Pyknosed Nuclei (%): 7%
  Population Tubulin-Different-Phenotype (%): 16%
  Total Cell Count: 66
[3]
  Population Apoptotic (%): 68%
  Population Fragmented Nuclei (%): 34%
  Population Healthy Nuclei (%): 36%
  Population Hoechst High Intensity Objects (%): 15%
  Population Membrane Permeable-Phenotype (%): 3%
  Population Mitochondria Different-Phenotype (%): 9%
  Population Mitotic Cells (%): 32%
  Population Normal (%): 84%
  Population Pyknosed Nuclei (%): 29%
  Population Tubulin-Different-Phenotype (%): 64%
[4]
  Population Apoptotic (%): 40%
  Population Fragmented Nuclei (%): 9%
  Population Healthy Nuclei (%): 78%
  Population Hoechst High Intensity Objects (%): 19%
  Population Membrane Permeable-Phenotype (%): 0%
  Population Mitochondria Different-Phenotype (%): 84%
  Population Mitotic Cells (%): 60%
  Population Normal (%): 80%
  Population Pyknosed Nuclei (%): 12%
  Population Tubulin-Different-Phenotype (%): 78%
  Total Cell Count: 61
[5]
  Population Apoptotic (%): 53%
  Population Fragmented Nuclei (%): 25%
  Population Healthy Nuclei (%): 41%
  Population Hoechst High Intensity Objects (%): 24%
  Population Membrane Permeable-Phenotype (%): 25%
  Population Mitochondria Different-Phenotype (%): 7%
  Population Mitotic Cells (%): 46%
  Population Normal (%): 75%
  Population Pyknosed Nuclei (%): 33%
  Population Tubulin-Different-Phenotype (%): 61%
  Total Cell Count: 165
[6]
  Population Apoptotic (%): 57%
  Population Fragmented Nuclei (%): 21%
  Population Healthy Nuclei (%): 65%
  Population Hoechst High Intensity Objects (%): 5%
  Population Membrane Permeable-Phenotype (%): 5%
  Population Mitochondria Different-Phenotype (%): 32%
  Population Mitotic Cells (%): 42%
  Population Normal (%): 94%
  Population Pyknosed Nuclei (%): 13%
  Population Tubulin-Different-Phenotype (%): 11%
  Total Cell Count: 73
[7]
  Population Apoptotic (%): 58%
  Population Fragmented Nuclei (%): 39%
  Population Healthy Nuclei (%): 37%
  Population Hoechst High Intensity Objects (%): 18%
  Population Membrane Permeable-Phenotype (%): 28%
  Population Mitochondria Different-Phenotype (%): 0%
  Population Mitotic Cells (%): 41%
  Population Normal (%): 81%
  Population Pyknosed Nuclei (%): 23%
  Population Tubulin-Different-Phenotype (%): 66%
  Total Cell Count: 127
[8]
  Population Apoptotic (%): 40%
  Population Fragmented Nuclei (%): 11%
  Population Healthy Nuclei (%): 77%
  Population Hoechst High Intensity Objects (%): 16%
  Population Membrane Permeable-Phenotype (%): 5%
  Population Mitochondria Different-Phenotype (%): 82%
  Population Mitotic Cells (%): 60%
  Population Normal (%): 83%
  Population Pyknosed Nuclei (%): 11%
  Population Tubulin-Different-Phenotype (%): 55%
  Total Cell Count: 55
[9]
  Population Apoptotic (%): 53%
  Population Fragmented Nuclei (%): 38%
  Population Healthy Nuclei (%): 37%
  Population Hoechst High Intensity Objects (%): 21%
  Population Membrane Permeable-Phenotype (%): 25%
  Population Mitochondria Different-Phenotype (%): 6%
  Population Mitotic Cells (%): 46%
  Population Normal (%): 78%
  Population Pyknosed Nuclei (%): 24%
  Population Tubulin-Different-Phenotype (%): 65%
  Total Cell Count: 146
[10]
  Population Apoptotic (%): 40%
  Population Fragmented Nuclei (%): 25%
  Population Healthy Nuclei (%): 68%
  Population Hoechst High Intensity Objects (%): 17%
  Population Membrane Permeable-Phenotype (%): 13%
  Population Mitochondria Different-Phenotype (%): 1%
  Population Mitotic Cells (%): 60%
  Population Normal (%): 82%
  Population Pyknosed Nuclei (%): 5%
  Population Tubulin-Different-Phenotype (%): 23%
[11]
  Population Apoptotic (%): 50%
  Population Fragmented Nuclei (%): 46%
  Population Healthy Nuclei (%): 40%
  Population Hoechst High Intensity Objects (%): 23%
  Population Membrane Permeable-Phenotype (%): 19%
  Population Mitochondria Different-Phenotype (%): 9%
  Population Mitotic Cells (%): 50%
  Population Normal (%): 76%
  Population Pyknosed Nuclei (%): 13%
  Population Tubulin-Different-Phenotype (%): 69%
  Total Cell Count: 136
[12]
  Population Fragmented Nuclei (%): 37%
  Population Healthy Nuclei (%): 58%
  Population Hoechst High Intensity Objects (%): 20%
  Population Membrane Permeable-Phenotype (%): 7%
  Population Mitochondria Different-Phenotype (%): 4%
  Population Normal (%): 79%
  Population Pyknosed Nuclei (%): 4%
  Population Tubulin-Different-Phenotype (%): 73%
  Total Cell Count: 241

— ChEMBL document CHEMBL4689842, “EUbOPEN Chemogenomics Library wave 1” (2021)
